No end group written: not given here. *: point of attachment. Dansyl = CN(C)c1cccc2c(S(=O)(=O)*)cccc12; Me3 = trimethyl-lysine, K(Me3)
Key:
[1] = molecular target: truncated version of Eed (residues 77 to 441), ΔEed (UniProt O75530); experiment: other fluorescence titration
nucleosomes = experiment: pull-down, nucleosomes; format: binding; details: methylated or unmodified nucleosomes, not separated
Summary of the method: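 Reconstituted chromatin arrays (salt dialysis, agarose-column purified to remove free histone) at 2 ug were incubated with 2 ug protein or complex in 50mM Tris pH8.0, 50mM NaCl, 1 mM EDTA, 0.1% NP40 for 2 hours at 4°C. Capture was on NiNta beads for Eed or M2 beads for PRC2. After extensive washing, beads were eluted in SDS loading buffer and analysed by western blot.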

[2] = test system: chromatin trimethylated on H3K9; experiment: pull-down, chromatin trimethylated on H3K9; format: binding; details: 2 ug chromatin, 2 ug protein or complex, 2 hours at 4 C, western blot
Summary of the method: (§1)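 Recombinant histones were made in E. coli, assembled into octamers and formed into chromatin by salt dialysis, then purified on an agarose column. Chromatin (2 ug) was incubated with 2 ug Sf9-reconstituted PRC2-Ezh2 in 50 mM Tris pH 8.0, 50 mM NaCl, 1 mM EDTA, 0.1% NP40 with M2 beads for 2 h at 4 °C. Beads were washed, eluted in SDS loading buffer and analysed by western blot against a beads-only control.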

[3] = test system: chromatin reconstituted with histones containing the different levels of H3K36 methylation; experiment: pull-down, H3K36 methylated chromatin; format: binding; details: NiNta pull-down, Fig. S8
Summary of the method: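 Chromatin arrays were built from recombinant histones carrying single chemically installed methyl-lysine analogs, assembled into octamers, formed by salt dialysis and cleared of free histone on an agarose column. 2 ug chromatin was incubated with 2 ug full-length His-tagged Eed in 50mM Tris pH8.0, 50mM NaCl, 1 mM EDTA, 0.1% NP40 for 2 hours at 4°C with NiNta beads. Beads were washed extensively, eluted in SDS loading buffer and analysed by western blot.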

ΔEed = ΔEed (Homo sapiens, UniProt O75530, M370T); experiment: crystal structure of ΔEed with ligand; format: binding; details: crystallisation additive 0.6–0.7 M NDSB-195, 4.0–4.1 M formate
Summary of the method: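 ΔEed carrying Met-370Thr was purified by size exclusion (50 mM Tris-HCl pH 8.7, 150 mM NaCl, 3 mM TCEP) and held at 1.5 mg/ml with peptide at 7-fold molar excess, 15 mM TCEP. Hanging-drop vapour diffusion was run at 18 °C, mixing equal volumes with 3.7–3.9 M formate. Apo ΔEed (2.5 mg/ml) used 4.0–4.1 M formate with 0.6–0.7 M NDSB-195.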

unmodified chromatin = experiment: pull-down, unmodified chromatin; format: binding; details: M2-Beads pull-down, 2 hours at 4 C, western blot
Summary of the method: as §1

[4] = molecular target: truncated version of Eed (residues 77 to 441), ΔEed (UniProt O75530 78-441, Met-370Thr); experiment: other fluorescence titration

Molecule R26A of H3K27me3 peptide has a fold reduction of binding against the H3K27me3 peptide [1] of 1.5 fold.

“PRC2 Eed (Tyr-365Ala): mutant PRC2 complex containing Eed (Tyr-365Ala)” was tested, and the interaction with nucleosomes (nucleosomes) was “does not show binding to chromatin”.

“ΔEed: truncated version of Eed (residues 77 to 441)” was tested, and the interaction with nucleosomes (nucleosomes) was “failed to interact with nucleosomes”.

In the case of Eed: full-length His-tagged Eed protein, the “interaction with chromatin trimethylated on H3K9” value [2] is reported as “did bind” and the “interaction with H3K36 methylated chromatin” value [3] is reported as “not able to interact”.

In the case of `CC[N+](C)(C)CCCS(=O)(=O)[O-]` [NDSB-195], the “electron density in central pocket of ΔEed” value (ΔEed) is reported as “able to build into the extra electron density”.

For “PRC2: PRC2 complex purified from insect cells co-infected with baculovirus expressing each of the subunits”, the “interaction with unmodified chromatin” value (unmodified chromatin) was “displayed some binding” and the “interaction with chromatin trimethylated on H3K9” value [2] was “bound significantly tighter”.

With “PRC2 Eed (Phe-97Ala): mutant PRC2 complex containing Eed (Phe-97Ala)” the interaction with nucleosomes (nucleosomes) was “does not show binding to chromatin”.

KKKARK(Me3)SAGAAK(Dansyl) (not fully specified; printed as KKKARK(Me3)SAGAAK-dansyl) [dansyl labelled peptide KKKARK(Me3)SAGAAK-dansyl]: binds [4].

From article PMC3772642 (Nature, 2009)
